Consider 13 compounds from ChEMBL document CHEMBL3580549, “Lignan Glycosides from the Twigs of Chaenomeles sinensis and Their Biological Activities” (J Nat Prod, 2015).

Series [1] concerns SK-MEL-2. The experiment in a line: Cytotoxicity against human SK-MEL-2 cells by SRB assay. The class given is functional, cell-based.
Series [2] is described as follows: Cytotoxicity against mouse BV2 cells assessed as cell viability at 20 uM by MTT assay relative to control. In kind it is cell-based, BV-2. The note with it: read-out: Activity.
Series [3] deals with SK-OV-3. The experiment in a line: Cytotoxicity against human SKOV3 cells by SRB assay. In kind it is functional, cell-based.
Series [4] has as its system HCT-15. The experiment in a line: Cytotoxicity against human HCT15 cells by SRB assay. In kind it is functional, cell-based.
Series [5] deals with A549. The experiment in a line: Cytotoxicity against human A549 cells by SRB assay. In kind it is functional, cell-based.
Series [6] relates to C6. Kind of series: Neuroprotective activity in rat C6 cells assessed as stimulation of NGF release at 20 uM after 24 hrs by ELISA relative to control. In kind it is functional. The method in brief:
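C6 rat glioma cells were treated with each compound at 20 μM, and NGF secreted into the medium was measured. Stimulation is given as percent of control, and 6-shogaol was the positive control.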

Series [7] can be described thus: Antiinflammatory activity against LPS-stimulated mouse BV2 cells assessed as inhibition of nitric oxide production preincubated for 30 mins followed by LPS stimulation measured after 24 hrs by Griess assay. The note with it: BV-2. The class given is functional, cell-based. The method in brief: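 Murine BV2 microglial cells were activated with lipopolysaccharide. NO released into the culture medium was measured, and IC50 was derived from the inhibition of NO production. L-NMMA was the positive control.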

As for `COc1cc([C@H]2Oc3c(OC)cc(CCCO)cc3[C@@H]2CO[C@@H]2O[C@@H](C)[C@H](O)[C@@H](O)[C@H]2O)cc(OC)c1O`, the IC50 in series [1], in series [3], in series [4] and in series [5] was > 10 µM in each case. For the same compound, the viability at 20 µM in series [2] was determined as 98.2%. The Activity in series [6] is reported as 151.74%.
For `COc1cc([C@@H]2Oc3c(OC)cc(CCCO)cc3[C@H]2CO[C@@H]2O[C@@H](C)[C@H](O)[C@@H](O)[C@H]2O)cc(OC)c1O`, the IC50 in series [1], in series [3], in series [4] and in series [5] was > 10 µM throughout. The viability at 20 µM in series [2] was 104%. Besides, in series [6], the Activity is 106.85%.
Take `COc1cc(C[C@@H]2CO[C@@H](c3ccc(O)c(OC)c3)[C@@H]2CO[C@@H]2O[C@@H](C)[C@H](O)[C@@H](O)[C@H]2O)ccc1O`: the IC50 in series [1] was > 10 µM; in series [3] it was > 10 µM; in series [7], 180 µM; in series [4] it was > 10 µM; in series [5], > 10 µM. Besides, the viability at 20 µM in series [2] was found to be 102%. Also, the Activity in series [6] stood at 144.31%.
Regarding `COc1cc(C[C@@H]2CO[C@@H](c3cc(OC)c(O)c(OC)c3)[C@@H]2CO[C@@H]2O[C@@H](C)[C@H](O)[C@@H](O)[C@H]2O)cc(OC)c1O`, the IC50 in series [1] is > 10 µM; in series [3], > 10 µM; in series [7] it was 199 µM; in series [4], > 10 µM; in series [5], > 10 µM. Further, the viability at 20 µM in series [2] is 97.1%.
Regarding `COc1cc(C[C@H]2CO[C@@H](c3cc(OC)c(O)c(OC)c3)[C@H]2CO[C@@H]2O[C@@H](C)[C@H](O)[C@@H](O)[C@H]2O)cc(OC)c1O`, the half-inhibitory concentration (IC50) was > 10 µM in series [1]; > 10 µM in series [3]; 29.8 µM in series [7]; > 10 µM in series [4]; > 10 µM in series [5]. Also, the viability at 20 µM in series [2] stood at 113%. Besides, in series [6], the Activity is 124.67%.
Take `COc1cc(C[C@H](CO)[C@@H](CO[C@@H]2O[C@@H](C)[C@H](O)[C@@H](O)[C@H]2O)Cc2cc(OC)c(O)c(OC)c2)cc(OC)c1O`: the IC50 in series [1] was > 10 µM; in series [3] it was > 10 µM; in series [7], 21.3 µM; in series [4], > 10 µM; in series [5], > 10 µM. For the same compound, in series [2], the viability at 20 µM worked out at 104%. For the same compound, the Activity in series [6] is given as 167.61%.
Consider `COc1cc([C@H]2Oc3c(OC)cc(CCCO)cc3[C@@H]2CO[C@@H]2O[C@@H](C)[C@H](O)[C@@H](O)[C@H]2O)ccc1O`, for which the IC50 in series [1], in series [3], in series [4] and in series [5] was > 10 µM each time. The viability at 20 µM in series [2] was 97.4%. Moreover, the Activity in series [6] is on record as 102.88%.
Take `COc1cc([C@H]2c3c(cc(OC)c(O)c3OC)C[C@@H](CO)[C@@H]2CO[C@@H]2O[C@@H](C)[C@H](O)[C@@H](O)[C@H]2O)cc(OC)c1O`: the IC50 is > 10 µM in series [1]; > 10 µM in series [3]; 31.9 µM in series [7]; > 10 µM in series [4]; > 10 µM in series [5]. Further, the viability at 20 µM in series [2] was 99.1%.
As for `COc1cc([C@H]2c3c(cc(OC)c(O)c3OC)C[C@@H](CO)[C@@H]2CO[C@@H]2O[C@H](CO)[C@@H](O)[C@H](O)[C@H]2O)cc(OC)c1O`, the IC50 was > 10 µM in series [1]; > 10 µM in series [3]; 37.7 µM in series [7]; > 10 µM in series [4]; > 10 µM in series [5]. Moreover, the viability at 20 µM in series [2] turned out to be 99.7%.
For the compound `COc1cc([C@H]2Oc3c(OC)cc(CCCO)cc3[C@@H]2CO[C@@H]2O[C@H](CO)[C@@H](O)[C@H](O)[C@H]2O)ccc1O`, the IC50 in series [1], in series [3], in series [4] and in series [5] was > 10 µM in each case. Also, the viability at 20 µM in series [2] is 97.2%. For the same compound, the Activity in series [6] was 140.04%.
Consider `COc1cc([C@H]2c3cc(O)c(OC)cc3C[C@@H](CO)[C@@H]2CO[C@@H]2O[C@@H](C)[C@H](O)[C@@H](O)[C@H]2O)ccc1O` [AVICULIN], for which the IC50 in series [1] was > 10 µM; in series [3] it was > 10 µM; in series [7], 40.2 µM; in series [4] it was > 10 µM; in series [5], > 10 µM. Besides, in series [2], the viability at 20 µM is 96.1%. In series [6], the Activity was determined as 123.06%.
Regarding `CCCCC/C=C/C(=O)CCc1ccc(O)c(OC)c1` [SHOGAOL], the Activity in series [6] is on record as 141.75%.
Turning to `CNC(=N)NCCC[C@H](N)C(=O)O` [TILARGININE], the viability at 20 µM in series [2] was determined as 106%. In series [7], the IC50 is 24.8 µM.
